What was measured:
Plasmodium falciparum [1] = assay: Antiplasmodial activity against chloroquine-resistant Plasmodium falciparum Dd2 incubated for 3 days by HRP2 detection based ELISA method; assay type: functional, organism-based; conditions: Dd2, 72 h
How it was run: (§1)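 P. falciparum in continuous in vitro culture, growth inhibition assay. Each compound was tested in 12 serial dilutions, in duplicate. IC50 is the mean of at least two independent experiments.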

Plasmodium falciparum [2] = assay: Antiplasmodial activity against chloroquine-sensitive Plasmodium falciparum 3D7 incubated for 3 days by HRP2 detection based ELISA method; assay type: functional, organism-based; conditions: 3D7, 72 h; how it was run: as §1
[3] = Inhibition of recombinant Plasmodium falciparum recombinant IspC using […]1-Deoxy-D-xylulose 5-phosphate substrate by photometric assay
How it was run: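 Enzyme IC50 from nonlinear regression of inhibition data; mean ± SD from nine or more data points.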

Compound | IC50 (Plasmodium falciparum [1]) [nM] | IC50 (Plasmodium falciparum [2]) [nM] | IC50 [3] [nM]
CN(O)C(=O)COC(c1ccccc1)P(=O)(O)O (stereo not given) | 700 | 1200 | 37
O=CN(O)CCCP(=O)(O)O [FOSMIDOMYCIN SODIUM] | 810 | 880 | –
CN(O)C(=O)COC(c1ccc(Cl)c(Cl)c1)P(=O)(O)O (stereo not given) | 140 | 240 | 14
CN(O)C(=O)COC(c1ccc(F)c(F)c1)P(=O)(O)O (stereo not given) | 130 | 540 | 12
CN(O)C(=O)CCC(c1ccccc1)P(=O)(O)O (stereo not given) | – | – | 3.1
CN(O)C(=O)COC(c1ccc(F)c(F)c1)P(=O)(OCOC(=O)C(C)(C)C)OCOC(=O)C(C)(C)C (stereo not given) | 22 | 13 | –
O=C(COC(c1ccc(F)cc1F)P(=O)(O)O)NO (stereo not given) | – | > 50000 | 1700
CCN(O)C(=O)COC(c1ccccc1)P(=O)(O)O (stereo not given) | 3800 | 8100 | 210
CN(O)C(=O)COC(c1cccc2ccccc12)P(=O)(O)O (stereo not given) | 350 | 520 | 39
Cc1ccc(C(OCC(=O)N(C)O)P(=O)(O)O)cc1 (stereo not given) | 190 | 180 | 25
CCNC(=O)ON(C)C(=O)COC(c1ccc(F)c(F)c1)P(=O)(OCOC(=O)C(C)(C)C)OCOC(=O)C(C)(C)C (stereo not given) | 22 | 31 | –
Cc1ccc(C(OCC(=O)NO)P(=O)(O)O)cc1 (stereo not given) | – | > 50000 | 1800
CCOC(=O)ON(C)C(=O)COC(c1ccc(F)c(F)c1)P(=O)(OCOC(=O)C(C)(C)C)OCOC(=O)C(C)(C)C (stereo not given) | 19 | 23 | –
CN(O)C(=O)COC(c1ccc(F)cc1F)P(=O)(O)O (stereo not given) | 1200 | 1300 | 65
CN(O)C(=O)COC(c1ccc(F)cc1)P(=O)(O)O (stereo not given) | 350 | 480 | 27
O=C(COC(c1ccccc1)P(=O)(O)O)NO (stereo not given) | – | > 50000 | 1500
Cc1ccc(C(CCC(=O)N(C)O)P(=O)(O)O)cc1 (stereo not given) | – | – | 14
